Molecules are shown by their SMILES.

Data set [1] in a line: Half life was measured. The format is ADME. The method, boiled down:
(§1)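 Haloalkylamine (1.5–2 mM) in 50 mM sodium phosphate buffer, pH 7.4, at 37 °C. Released halide measured by argentometric titration. Data fitted by nonlinear regression to θ = 1 − e^(−k1·t), giving the apparent first-order constant k1. Means ± SE of three determinations.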

A short description of data set [2]: First order rate constant for cyclization of the compound. In kind it is ADME. The method, boiled down: as §1
Data set [3] deals with Mus musculus. The data set is described as follows: Muscarinic activity tested by measuring salivation in mice after ip administration. The format is functional. In a few lines: (§2)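 Male Swiss-Webster mice (24–30 g); compounds in ice-cold saline, used within 1 h, given ip or iv via tail vein. Salivation was scored by touching the mouth to absorbent paper at intervals over the first 10 min. Threshold dose estimated by the up-and-down method; mean ± SE.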

Data set [4] deals with Mus musculus. The data set is described as follows: Muscarinic activity tested by measuring tremor in mice after iv administration. The format is functional. In a few lines:
(§3)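 Male Swiss-Webster mice (24–30 g) dosed ip or iv via tail vein with compound in ice-cold saline (held on ice ≤1 h). Intermittent spontaneous (grade 2) tremor judged visually. Threshold dose estimated by the up-and-down method; mean ± SE.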

The next data set is filed under the species Cavia porcellus. The data set can be described thus: Muscarinic activity in isolated guinea pig ileum. In kind it is functional. The method, boiled down: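 Guinea pig ileum in Tyrode solution (pH 7.4, 37 °C) containing 0.3 mM hexamethonium. Isotonic contractions recorded at 1 g tension. Cumulative concentration-response curves used stepwise 2.15-fold increments, with oxotremorine as reference. Parent compounds were dissolved in ice-cold water. Cyclized forms were pre-incubated in 50 mM phosphate buffer pH 7.4 at 37 °C for 30 h, 2 h or 1 min depending on the compound. EC50 given as mean ± SE over n preparations.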

Data set [5] in a line: Toxicity was measured after iv administration. The format is organism-based. To be noted: mouse, in vivo. The method, boiled down:
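Male Swiss-Webster mice (24–30 g) dosed iv with compound in ice-cold saline. LD50 estimated by the up-and-down method, with mortality counted at 1 h; mean ± SE.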

The species entered for data set [6] is Mus musculus. The data set is described as follows: Analgesic activity was measured by tail flick assay. In kind it is functional. In a few lines: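 Male Swiss-Webster mice (24–30 g); drug in ice-cold saline (kept on ice ≤1 h), given ip after control reaction times were taken. Tail-flick reaction times recorded 10 min post-dose; responders were animals whose reaction time was at least twice control. Dose estimated by the up-and-down method.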

Data set [7] is described as follows: (§4) The equipotent molar ratio relative to oxotremorine (EPMR). In kind it is functional. In a few lines:
(§5)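 Ileum EC50 taken as a ratio to the oxotremorine EC50 in guinea pig ileum contracting in Tyrode (pH 7.4, 37 °C, 0.3 mM hexamethonium). Curves were cumulative with 2.15-fold steps. Compounds were tested as parents in ice-cold water or after pre-cyclization in pH 7.4 phosphate buffer at 37 °C. Mean ± SE.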

For data set [8], the system named is Mus musculus. The data set is described as follows: Muscarinic activity tested by measuring salivation in mice after iv administration. The format is functional. In a few lines:
as §2

Data set [9] can be described thus: as §4. The format is ADME. In a few lines:
as §5

For data set [10], the system named is Mus musculus. The data set can be described thus: Muscarinic activity tested by measuring tremor in mice after ip administration. In kind it is functional. In a few lines: as §3

As for `CN(CC#CCN1CCCC1=O)CCCl`, the half-life in data set [1] came to 36.5 min. The K1 in data set [2] was found to be 0.019 min⁻¹.

`CN(CC#CCN1CCCC1=O)CCCCCl`: the ED50 with Mus musculus [3] was found to be 4.2 µmol/kg; with Mus musculus [4], 3.6 µmol/kg; in the data set filed under Mus musculus [6] it was 10.3 µmol/kg; in the data set on Mus musculus [8], 1.1 µmol/kg. The EC50 in the data set filed under Cavia porcellus came to 538 nM. This compound also registered a half-life in data set [1] of less than 0.4 min. The K1 in data set [2] was more than 2 min⁻¹. The same compound gave an LD50 in data set [5] of 8 µmol/kg. Further, the Ratio in data set [7] was 10.2.

In the case of `CN(CC#CCN1CCCC1=O)CCCCl`, the ED50 came to 29.3 µmol/kg in the data set with Mus musculus [3], 33.3 µmol/kg in the data set filed under Mus musculus [6] and 22.4 µmol/kg with Mus musculus [8]. Moreover, the EC50 in the data set filed under Cavia porcellus came to 120 nM. The half-life in [1] was found to be 436 min. The compound also registered a K1 in data set [2] of 0.0016 min⁻¹. In data set [5], this compound registered an LD50 of 245 µmol/kg. The Ratio in [9] worked out at 2.78.

Take `CN(CC#CCN1CCCC1=O)CCCBr`: the ED50 in the data set with Mus musculus [3] stood at 6 µmol/kg; with Mus musculus [4] it was 6.3 µmol/kg; with Mus musculus [10], 15.6 µmol/kg; in the data set listed under Mus musculus [6], 3.2 µmol/kg; in the data set with Mus musculus [8] it was 2.9 µmol/kg. The EC50 in the data set listed under Cavia porcellus was 114 nM. The same compound displayed a half-life in [1] of 11.4 min. The K1 in data set [2] was found to be 0.061 min⁻¹. Moreover, the LD50 in data set [5] came out at 46.7 µmol/kg. Moreover, the Ratio in data set [7] was found to be 2.49.

With `O=C1CCCN1CC#CCN1CCCC1` [OXOTREMORINE], the ED50 was determined as 0.29 µmol/kg with Mus musculus [3]; 0.44 µmol/kg in the data set with Mus musculus [4]; 0.59 µmol/kg in the data set on Mus musculus [10]; 0.1 µmol/kg in the data set listed under Mus musculus [6]; 0.19 µmol/kg in the data set with Mus musculus [8]. For the same compound, the EC50 in the data set filed under Cavia porcellus worked out at 44 nM. In addition, the Ratio in [9] was 1.

In the case of `CN(CC#CCN1CCCC1=O)CCBr`, in data set [1], the half-life amounted to 0.8 min. For the same compound, the K1 in [2] came out at 0.85 min⁻¹.

`C[N+]1(CC#CCN2CCCC2=O)CCCC1` gave an EC50 in the data set filed under Cavia porcellus of 401 nM. Also, the Ratio in [9] amounted to 8.31.

For the compound `CC1CCC(=O)N1CC#CCN(C)CCCBr` (stereo not given), the ED50 in the data set on Mus musculus [3] came out at 80.8 µmol/kg; in the data set filed under Mus musculus [6] it was 111 µmol/kg; with Mus musculus [8] it was 38 µmol/kg. The half-maximal effective concentration (EC50) in the data set listed under Cavia porcellus was 1140 nM. In data set [1], this compound showed a half-life of 12.5 min. In [2], this compound had a K1 of 0.0555 min⁻¹. For the same compound, in data set [5], the LD50 is more than 250 µmol/kg. Also, in data set [7], the Ratio amounted to 23.7.

In the case of `CN(CC#CCN1CCCC1=O)CCCI`, the ED50 in the data set on Mus musculus [3] turned out to be 10.4 µmol/kg; in the data set on Mus musculus [4], 8.9 µmol/kg; with Mus musculus [10], 29.7 µmol/kg; in the data set listed under Mus musculus [6], 7.7 µmol/kg; with Mus musculus [8], 4.5 µmol/kg. For the same compound, in the data set listed under Cavia porcellus, the EC50 turned out to be 136 nM. The half-life in data set [1] stood at 14.1 min. For the same compound, the K1 in data set [2] was determined as 0.0491 min⁻¹. Further, the LD50 in [5] is more than 125 µmol/kg. Besides, in data set [7], the Ratio was determined as 2.95.

`C[N+](C)(C)CCOC(N)=O.[Cl-]` [CARBACHOL] gave an EC50 in the data set filed under Cavia porcellus of 120 nM. For the same compound, in [9], the Ratio was found to be 2.6.

Source of the values: ChEMBL document CHEMBL1123944, “Tertiary 3- and 4-haloalkylamine analogues of oxotremorine as prodrugs of potent muscarinic agonists” (J Med Chem, 1988).
